ChEMBL document CHEMBL2380280, “Xanthates and trithiocarbonates strongly inhibit carbonic anhydrases and show antiglaucoma effects in vivo” (J Med Chem, 2013)
Calls of active or inactive are those of the source. The rule behind the calls is not given here.

Legend:
[1] = biological target: Carbonic anhydrase 9 (Homo sapiens, UniProt Q16790); experiment: Inhibition of recombinant human CA9 transmembrane isoform preincubated for 15 mins by stopped-flow CO2 hydration assay
[2] = test system: Oryctolagus cuniculus; experiment: Antiglaucoma activity in hypertensive New Zealand albino rabbit model assessed as decrease in carbomer-induced intraocular pressure at 2% administered to eye after 150 mins by tanometric analysis; format: functional, organism-based
How it was run: (§1)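 Adult male New Zealand albino rabbits, 2−2.5 kg. Glaucoma induced by bilateral anterior-chamber injection of 0.1 mL 0.25% carbomer under im tiletamine/zolazepam plus xilazine anaesthesia. Once IOP was stably raised, drug was instilled into one eye and vehicle into the contralateral eye, three animals per drug. IOP was read by Tono-Pen tonometer after oxybuprocaine drops, before dosing and at 30, 60, 90, 120, 240 and 300 min.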

[3] = test system: Oryctolagus cuniculus; experiment: Antiglaucoma activity in normotensive New Zealand rabbit model assessed as decrease in intraocular pressure administered to eye vitreous by tanometric analysis; format: functional, organism-based
[4] = test system: Oryctolagus cuniculus; experiment: Antiglaucoma activity in hypertensive New Zealand albino rabbit model assessed as decrease in carbomer-induced intraocular pressure at 2% administered to eye measured up to 200 to 250 mins by tanometric analysis; format: functional, organism-based; how it was run: as §1
[5] = test system: Oryctolagus cuniculus; experiment: Antiglaucoma activity in hypertensive New Zealand albino rabbit model assessed as decrease in carbomer-induced intraocular pressure at 2% administered to eye after 50 to 100 mins by tanometric analysis (reference value: 35 to 40 mmHg); format: functional; how it was run: as §1
[6] = test system: Oryctolagus cuniculus; experiment: Antiglaucoma activity in normotensive New Zealand rabbit model assessed as decrease in intraocular pressure at 2% administered to eye vitreous by tanometric analysis; format: functional
[7] = biological target: Carbonic anhydrase 2 (Homo sapiens, UniProt P00918); experiment: Inhibition of recombinant human CA2 cytosolic isoform preincubated for 15 mins by stopped-flow CO2 hydration assay
[8] = biological target: Carbonic anhydrase 12 (Homo sapiens, UniProt O43570); experiment: Inhibition of recombinant human CA12 transmembrane isoform preincubated for 15 mins by stopped-flow CO2 hydration assay
[9] = biological target: Carbonic anhydrase 1 (Homo sapiens, UniProt P00915); experiment: Inhibition of recombinant human CA1 cytosolic isoform preincubated for 15 mins by stopped-flow CO2 hydration assay
[10] = test system: Oryctolagus cuniculus; experiment: Antiglaucoma activity in hypertensive New Zealand albino rabbit model assessed as decrease in carbomer-induced intraocular pressure at 2% administered to eye after > 250 mins by tanometric analysis; format: functional, organism-based; how it was run: as §1
[11] = test system: Oryctolagus cuniculus; experiment: Antiglaucoma activity in hypertensive New Zealand albino rabbit model assessed as decrease in carbomer-induced intraocular pressure at 2% administered to eye after 100 mins by tanometric analysis (reference value: 35 to 40 mmHg); format: functional; how it was run: as §1

Sequence of Carbonic anhydrase 1 (P00915 whole entry, canonical isoform): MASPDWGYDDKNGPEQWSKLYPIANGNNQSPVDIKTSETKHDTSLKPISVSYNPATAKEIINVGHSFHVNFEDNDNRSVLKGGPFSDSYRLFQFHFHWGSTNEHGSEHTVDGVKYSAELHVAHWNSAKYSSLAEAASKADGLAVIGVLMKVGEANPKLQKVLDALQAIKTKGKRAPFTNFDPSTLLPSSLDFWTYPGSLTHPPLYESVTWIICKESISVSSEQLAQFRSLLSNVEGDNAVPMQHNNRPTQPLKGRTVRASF
Sequence of Carbonic anhydrase 12 (O43570 whole entry, canonical isoform): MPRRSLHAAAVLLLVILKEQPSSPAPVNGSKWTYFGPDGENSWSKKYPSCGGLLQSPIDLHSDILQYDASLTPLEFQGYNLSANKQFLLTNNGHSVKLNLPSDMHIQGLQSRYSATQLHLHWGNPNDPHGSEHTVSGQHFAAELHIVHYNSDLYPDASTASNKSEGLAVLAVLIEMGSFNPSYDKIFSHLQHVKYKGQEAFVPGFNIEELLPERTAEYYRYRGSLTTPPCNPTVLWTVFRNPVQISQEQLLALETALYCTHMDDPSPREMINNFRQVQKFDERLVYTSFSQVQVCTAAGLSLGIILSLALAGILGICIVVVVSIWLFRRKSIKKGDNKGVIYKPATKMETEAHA

N#CNC(=S)S
Ki [1]: 678 nM

S=C(S)OCC12CC3CC(CC(C3)C1)C2
Ki [1]: 776 nM

CCCCCCCCOC(=S)S
Ki [1]: 72.1 nM

CCN[C@H]1C[C@H](C)S(=O)(=O)c2sc(S(N)(=O)=O)cc21
Activity [2]: inactive
Activity [3]: inactive

CC(C)OC(=S)S
Ki [1]: 531 nM

CN(C)CCOCCOC(=S)[S-].[K+]
Activity [4]: Active
Activity [5]: 4 mmHg
Ki [1]: 831 nM
Activity [6]: 1 mmHg

S=C([S-])OCCC12CC3CC(CC(C3)C1)C2.[K+]
Activity [4]: Active
Activity [5]: 4 mmHg
Ki [1]: 779 nM
Activity [6]: 1 mmHg

CC(C)(C)OC(=O)NCCCCOC(=S)[S-].[K+]
Activity [4]: Active
Activity [5]: 4 mmHg
Ki [1]: 622 nM
Activity [6]: 1 mmHg

S=C(S)OC1CC2CC1C1CCCC21 (centres undefined)
Ki [1]: 643 nM
Ki [7]: 6.6 nM
Ki [8]: 835 nM
Ki [9]: 63.4 nM

COC(=S)S
Ki [1]: 631 nM

CC(C)CCOC(=S)S
Ki [1]: 322 nM

S=C(S)OC1CCCCC1
Ki [1]: 78.8 nM

S=C(S)OC1CCCC1
Ki [1]: 47.2 nM
Ki [7]: 366 nM
Ki [8]: 74.7 nM
Ki [9]: 532 nM

S=C([S-])OCCc1ccccn1.[K+]
Activity [4]: Active
Activity [5]: 4 mmHg
Ki [1]: 4.3 nM
Activity [6]: 1 mmHg

CCCCCOC(=S)S
Ki [1]: 403 nM

S=C(S)OCc1ccccc1
Ki [1]: 8.1 nM

CC(C)(C)OC(=O)NCCCCCCOC(=S)S
Ki [1]: 765 nM

S=C([S-])OCC(c1ccccc1)c1ccccc1.[K+]
Activity [4]: Active
Activity [10]: Active
Ki [1]: 58 nM
Activity [11]: 12 mmHg
Activity [6]: 1 mmHg

CCOC(=S)S
Ki [1]: 566 nM

S=C(S)SCc1ccccc1
Ki [1]: 7.8 nM

CN(C)CCOC(=S)S
Ki [1]: 760 nM
